Assay results from PubChem BioAssay AID588806 (The Scripps Research Institute Molecular Screening Center, 2011).

Target: Palmitoyl-protein thioesterase ABHD10, mitochondrial (Mus musculus) (UniProt Q6PE15)
Assay: in situ ABHD10 inhibition, late-stage follow-up, PME-1 inhibitor project, cell-based, competitive gel ABPP, fluorescence, mouse (AID 588806)
Settings: BW5147 mouse T cells, in situ FP-Rh gel ABPP, 4 h, stronger effect = higher value
Outline: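 Assay system: in situ endogenous ABHD10, murine T cells derived from BW5147; medium: serum-free RPMI for cell treatment, homogenate at 1 mg/mL protein; reagent: Rhodamine-fluorophosphonate activity-based probe FP-Rh, 1 µM final; schedule: compound exposure 4 h/37 °C, probe labelling 30 min/25 °C; detection: SDS-PAGE separation with in-gel fluorescence scanning of probe-labelled bands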

Chain of Palmitoyl-protein thioesterase ABHD10, mitochondrial (Mus musculus) (Q6PE15 whole entry, looked up): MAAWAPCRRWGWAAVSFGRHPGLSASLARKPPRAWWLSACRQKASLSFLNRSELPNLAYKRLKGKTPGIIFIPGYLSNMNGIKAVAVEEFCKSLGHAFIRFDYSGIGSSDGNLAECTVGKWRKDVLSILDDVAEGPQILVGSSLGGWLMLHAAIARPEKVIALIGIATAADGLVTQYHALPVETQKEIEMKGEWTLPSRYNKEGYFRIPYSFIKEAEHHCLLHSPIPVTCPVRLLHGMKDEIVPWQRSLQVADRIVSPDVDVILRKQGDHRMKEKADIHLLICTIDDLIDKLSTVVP

| inhibition (at 0.25 µM) | inhibition (inhibition, at 0.05 µM) | inhibition (inhibition, at 0.1 µM) | Structure (SMILES) |
| --- | --- | --- | --- |
| 90% | 60% | 80% | CCCOC(=O)N1C(=O)[C@@](CC)(c2ccc(C)cc2)N1C(=O)OCCC |
| 90% | 75% | 70% | CC[C@@]1(c2ccc(C)cc2)C(=O)N(C(=O)OC(C)C)N1C(=O)OC(C)C |
| 70% | 40% | 60% | C=CCOC(=O)N1C(=O)[C@@](CC)(c2ccc(C)cc2)N1C(=O)OCC=C |
